Reference: article PMC7125971 (European Journal of Medicinal Chemistry, 2015)
Entries after “also recorded” stand apart in the source; their conditions may differ.

Experiments:
Punta Toro virus = test: microbe, parasite or virus in culture; format: cell-based; conditions: Vero, read-out: EC50 Punta Toro virus
Reovirus-1 = test: organism not typed; format: cell-based; conditions: Vero, read-out: EC50 Reovirus-1
Para-influenza-3 virus = test: organism not typed; format: cell-based; conditions: Vero, read-out: EC50 Para-influenza-3 virus
[1] = tested on: 3T3 cells (embryonal murine fibroblasts); test: Cytotoxic effects on embryonal murine fibroblasts 3T3; format: cell-based, mouse
Procedure, shortened: (§1)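 Cells grown as monolayers in DMEM with 10% FBS, 2 mM L-glutamine, 100 U/ml penicillin and 100 μg/ml streptomycin at 37 °C, 5% CO2. 5000 cells/well seeded on day 0. Compound added in five 10-fold dilutions (0.01–100 μM); final DMSO ≤0.1%. Cells incubated 72 h, then MTT; absorbance converted to percentage growth vs same-plate untreated controls. Quadruplicate points in three experiments; ANOVA with Tukey post-hoc test.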

[2] = tested on: human cytomegalovirus (HCMV); test: Anti-HCMV activity in HEL cells, strain not told apart in the statement; format: cell-based; conditions: compared to compound 3
[3] = tested on: all tested malignant cell lines; test: Cytostatic activity on the whole panel of malignant cell lines; format: cell-based
Procedure, shortened: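 Malignant lines HeLa, SW620, MiaPaCa-2, HepG2 and CFPAC-1 grown as monolayers in DMEM with 10% FBS at 37 °C, 5% CO2. Plated at 5000 cells/well and exposed 72 h to five 10-fold dilutions (0.01–100 μM), with DMSO ≤0.1%. Growth read by MTT and converted to percentage growth by NIH formulas. Quadruplicate points in three experiments; ANOVA with Tukey post-hoc test.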

[4] = tested on: HeLa cells (cervical carcinoma); test: Antiproliferative assay; format: cell-based, human
Procedure, shortened: as §1

[5] = tested on: African green monkey kidney epithelial cells (Vero); conditions: alteration of normal cell morphology, listed as C00010
[6] = tested on: Madin Darby canine kidney (MDCK) cells
[7] = tested on: Crandell-Rees feline kidney cells (CRFK)
[8] = tested on: human embryonic lung cells (HEL); test: Cytostatic activity; format: cell-based
Procedure, shortened: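 HEL cells seeded at 5 × 10^3 cells/well and allowed to proliferate 24 h. Medium with varying compound concentrations then added, and cells incubated 3 days at 37 °C. Cell number counted by Coulter counter. CC50 (50% reduction in proliferation vs untreated controls) read from plots of cell number (% of control) against concentration.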

SMILES	EC50 (Reovirus-1)	cytotoxic effects on 3T3 cells (in words) [1]	cytostatic activity on the malignant cell line panel (in words) [3]	further results
NC(=O)c1ncn([C@@H]2O[C@H](CO)[C@@H](O)[C@H]2O)n1 [Ribavirin, reference compound]	> 250 µM			EC50 (Punta Toro virus): 150 ± 141 µM
Nc1ncnc2c1ncn2C[C@H](O)CO [(S)-DHPA, (S)-9-(2,3-dihydroxypropyl)adenine, reference compound]	> 250 µM			EC50 (Para-influenza-3 virus): > 250 µM
O=C1O/C(=C\Cn2cnc3cc[nH]c3c2=O)C(OCc2ccccc2)=C1OCc1ccccc1 [Compound 14, 3,4-di-O-benzyl-5-(1-(3H-pyrrolo[3,2-d]pyrimidine-4(5H)-one-1-yl)ethylidene)furan-2(5H)-one]		without cytotoxic effects		
Nc1nc(F)c(Cl)c2c1ncn2CCC1(O)NC(=O)C(OCc2ccccc2)=C1OCc1ccccc1 (centres unmarked) [Compound 7, 5-(9-(6-amino-3-chloro-2-fluoro-1H-imidazo[4,5-c]pyridine-9-yl)ethyl)-3,4-di-O-benzyl-5-hydroxy-1H-pyrrolo-2(5H)-one]				anti-HCMV activity (in words) [2]: lost anti-HCMV activity; also recorded: loss of anti-HCMV activity
O=C1O/C(=C\Cn2cnc3c(Cl)c(F)nc(F)c32)C(O)=C1O [Compound 8, 5-(2-(7-chloro-4,6-difluoro-3H-imidazo[4,5-c]pyridine-3-yl)ethylidene)-3,4-dihydroxyfuran-2(5H)-one]				anti-HCMV activity (in words) [2]: loss of anti-HCMV activity
O=C1O/C(=C\Cn2cnc3cncc(Br)c32)C(OCc2ccccc2)=C1OCc1ccccc1 [Compound 1, 3,4-di-O-benzyl-5-(9-(3-bromo-1H-imidazo[4,5-c]pyridine-9-yl)ethylidene)furan-2(5H)-one]		low cytotoxic effects; also recorded: moderate or low cytotoxic effects	weak and nonselective antiproliferative activity	activity / cytostatic effects on HeLa cells (in words) [4]: moderate activity
O=C1NC(O)(/C=C\n2cc(I)c3c(Cl)ncnc32)C(OCc2ccccc2)=C1OCc1ccccc1 (centres unmarked) [Compound 12, 3,4-di-O-benzyl-5-(9-(6-chloro-7-iodo-7H-pyrrolo[2,3-d]pyrimidine-9-yl)-vinyl)-5-hydroxy-1H-pyrrolo-2(5H)-one]		moderate or low cytotoxic effects	weak and nonselective antiproliferative activity; also recorded: no marked cytostatic nor antiviral activities	
O=C1O/C(=C\Cn2cc(I)c3c(Cl)ncnc32)C(OCc2ccccc2)=C1OCc1ccccc1 [Compound 10, 3,4-di-O-benzyl-5-(9-(6-chloro-7-iodo-7H-pyrrolo[2,3-d]pyrimidine-9-yl)ethylidene)furan-2(5H)-one]			no marked cytostatic nor antiviral activities	
O=C1O/C(=C\Cn2cnc3c(F)nc(F)c(Cl)c32)C(OCc2ccccc2)=C1OCc1ccccc1 [Compound 2, 3,4-di-O-benzyl-5-(9-(3-chloro-2,6-difluoro-1H-imidazo[4,5-c]pyridine-9-yl)ethylidene)furan-2(5H)-one]	> 20 µM			MCC [5]: ≥20 µM; activity / cytostatic effects on HeLa cells (in words) [4]: no cytostatic effects; EC50 (Para-influenza-3 virus): > 20 µM
O=C1NC(O)(CCn2cnc3cncc(Br)c32)C(OCc2ccccc2)=C1OCc1ccccc1 (centres unmarked) [Compound 6, 3,4-di-O-benzyl-5-(9-(3-bromo-1H-imidazo[4,5-c]pyridine-9-yl)ethyl)-5-hydroxy-1H-pyrrolo-2(5H)-one]		moderate or low cytotoxic effects	weak and nonselective antiproliferative activity	
O=C1O/C(=C\Cn2cnc3c(Cl)c(F)nc(F)c32)C(OCc2ccccc2)=C1OCc1ccccc1 [Compound 3, 3,4-di-O-benzyl-5-(7-(3-chloro-2,6-difluoro-1H-imidazo[4,5-c]pyridine-7-yl)ethylidene)furan-2(5H)-one]	> 20 µM	did not show any cytostatic effects		activity / cytostatic effects on HeLa cells (in words) [4]: did not show any cytostatic effects; cytostatic effects on MDCK cells (in words) [6]: did not show any cytostatic effects; cytostatic effects on CRFK cells (in words) [7]: did not show any cytostatic effects; EC50 (Para-influenza-3 virus): > 20 µM; cytotoxic effects on HEL cells (in words) [8]: without cytotoxic effects; also recorded: did not show any cytostatic effects
